Test results published in ChEMBL document CHEMBL2034857, “Discovery of the macrocycle (9E)-15-(2-(pyrrolidin-1-yl)ethoxy)-7,12,25-trioxa-19,21,24-triaza-tetracyclo[18.3.1.1(2,5).1(14,18)]hexacosa-1(24),2,4,9,14(26),15,17,20,22-nonaene (SB1578), a potent inhibitor of janus kinase 2/fms-like tyrosine kinase-3 (JAK2/FLT3) for the treatment of rheumatoid …” (J Med Chem, 2012).

Assays:
[1] = Tmax in BALB/c nude mouse at 50 mg/kg, po; type: ADME, organism-based; parameters: dose 50 mg/kg, route oral; settings: in vivo
How it was run: (§1)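 Single oral dose by gavage as suspension in 0.5% methylcellulose/0.1% Tween 80 (mouse, rat, monkey) or in gelatin capsules (dog). Serial blood samples taken from 0 to 24 h into K3EDTA tubes; plasma stored at −70 °C until analysis. Parameters derived by noncompartmental methods. Rat, dog and monkey n = 3; mouse values estimated from mean concentration-time data, n = 3 mice per time point.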

[2] = AUC (0 to infinity) in Wistar rat at 50 mg/kg, po; type: ADME, organism-based; parameters: dose 50 mg/kg, route oral, time infinity; settings: plasma
How it was run: (§2)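 Single oral gavage at 50 (mouse, rat), 5 (dog) or 20 (monkey) mg/kg; rodents and monkeys received suspensions in 0.5% methylcellulose/0.1% Tween 80, dogs gelatin capsules. Serial blood taken 0–24 h into K3EDTA, plasma stored at −70 °C. Parameters estimated by noncompartmental analysis, n = 3 per species (mouse values from mean concentration–time data, 3 mice per time point).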

[3] = target: Tyrosine-protein kinase JAK1 (Homo sapiens, UniProt P23458); test: Inhibition of recombinant JAK1 using poly(Glu,Ala,Tyr) as substrate after 2 hrs by luminometric assay
Chain of Tyrosine-protein kinase JAK1 (P23458 whole entry): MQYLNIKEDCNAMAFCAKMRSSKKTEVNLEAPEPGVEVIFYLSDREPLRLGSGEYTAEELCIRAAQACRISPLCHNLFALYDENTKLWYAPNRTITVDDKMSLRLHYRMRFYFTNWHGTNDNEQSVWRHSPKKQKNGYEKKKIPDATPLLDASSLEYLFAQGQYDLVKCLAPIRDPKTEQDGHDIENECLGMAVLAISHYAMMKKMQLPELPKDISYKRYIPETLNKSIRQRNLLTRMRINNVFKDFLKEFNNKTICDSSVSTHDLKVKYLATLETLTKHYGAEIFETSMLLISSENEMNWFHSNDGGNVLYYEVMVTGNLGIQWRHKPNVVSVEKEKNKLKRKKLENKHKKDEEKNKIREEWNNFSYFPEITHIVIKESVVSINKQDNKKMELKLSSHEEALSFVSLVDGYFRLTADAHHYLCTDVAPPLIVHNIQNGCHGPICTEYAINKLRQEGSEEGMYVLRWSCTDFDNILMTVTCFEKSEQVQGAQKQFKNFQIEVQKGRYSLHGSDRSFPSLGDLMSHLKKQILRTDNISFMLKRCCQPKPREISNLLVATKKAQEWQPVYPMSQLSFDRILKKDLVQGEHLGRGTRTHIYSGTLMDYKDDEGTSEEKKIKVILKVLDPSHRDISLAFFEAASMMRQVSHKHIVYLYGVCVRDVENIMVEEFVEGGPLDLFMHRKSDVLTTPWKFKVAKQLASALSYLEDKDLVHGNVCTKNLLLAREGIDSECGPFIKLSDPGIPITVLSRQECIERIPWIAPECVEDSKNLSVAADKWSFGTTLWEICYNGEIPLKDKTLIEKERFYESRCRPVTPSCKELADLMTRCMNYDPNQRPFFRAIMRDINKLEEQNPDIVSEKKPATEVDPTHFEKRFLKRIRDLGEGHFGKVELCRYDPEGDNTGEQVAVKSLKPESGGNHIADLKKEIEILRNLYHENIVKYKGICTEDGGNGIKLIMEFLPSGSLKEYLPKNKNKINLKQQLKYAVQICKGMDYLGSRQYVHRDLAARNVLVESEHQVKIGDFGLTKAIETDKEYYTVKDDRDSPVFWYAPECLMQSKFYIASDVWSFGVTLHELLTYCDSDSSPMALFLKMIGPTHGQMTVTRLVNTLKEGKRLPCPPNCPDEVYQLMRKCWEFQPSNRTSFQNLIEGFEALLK

[4] = target: Macrophage colony-stimulating factor 1 receptor (Homo sapiens, UniProt P07333); test: Inhibition of c-fms
Chain of Macrophage colony-stimulating factor 1 receptor (P07333 whole entry): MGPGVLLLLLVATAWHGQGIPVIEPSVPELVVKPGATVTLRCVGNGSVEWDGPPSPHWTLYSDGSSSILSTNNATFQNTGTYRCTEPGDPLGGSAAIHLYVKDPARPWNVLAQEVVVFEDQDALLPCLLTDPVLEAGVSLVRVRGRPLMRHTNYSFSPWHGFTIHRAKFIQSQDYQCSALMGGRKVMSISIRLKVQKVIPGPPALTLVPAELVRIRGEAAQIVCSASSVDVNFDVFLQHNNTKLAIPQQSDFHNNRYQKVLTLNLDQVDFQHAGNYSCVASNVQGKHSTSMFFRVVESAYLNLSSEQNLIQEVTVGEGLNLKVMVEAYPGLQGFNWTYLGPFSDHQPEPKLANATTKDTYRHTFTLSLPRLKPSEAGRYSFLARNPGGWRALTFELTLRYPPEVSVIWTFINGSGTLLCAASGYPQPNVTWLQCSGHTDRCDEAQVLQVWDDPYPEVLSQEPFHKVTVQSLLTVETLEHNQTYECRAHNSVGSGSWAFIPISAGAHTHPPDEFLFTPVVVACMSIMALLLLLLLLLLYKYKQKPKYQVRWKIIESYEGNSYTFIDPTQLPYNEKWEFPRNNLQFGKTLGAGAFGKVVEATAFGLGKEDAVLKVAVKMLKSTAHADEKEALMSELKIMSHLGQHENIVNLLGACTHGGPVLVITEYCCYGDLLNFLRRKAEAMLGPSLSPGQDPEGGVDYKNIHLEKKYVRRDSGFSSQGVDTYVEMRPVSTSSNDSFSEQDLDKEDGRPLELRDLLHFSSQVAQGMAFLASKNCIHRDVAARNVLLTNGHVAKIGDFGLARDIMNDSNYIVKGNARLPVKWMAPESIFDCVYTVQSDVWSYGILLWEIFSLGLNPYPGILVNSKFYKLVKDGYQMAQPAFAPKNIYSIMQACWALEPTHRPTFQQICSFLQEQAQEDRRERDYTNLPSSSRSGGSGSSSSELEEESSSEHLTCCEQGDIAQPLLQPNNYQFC

[5] = Half life in mouse liver microsomes; type: ADME, Microsome
[6] = Cmax in Wistar rat at 50 mg/kg, po; type: ADME, organism-based; parameters: dose 50 mg/kg, route oral; settings: in vivo; how it was run: as §2
[7] = Plasma protein binding in dog at 1000 ng/mL by equilibrium dialysis; type: ADME, cell-free, Canis lupus familiaris; settings: read-out: PPB (converted)
How it was run: (§3)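 Equilibrium dialysis of plasma (mouse, rat, dog, monkey, human) spiked to 1000 ng/mL final against PBS, 4 h at 37 °C; buffer side extracted with MTBE in triplicate and analyzed by LC-MS/MS.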

BaF3 = test: Antiproliferative activity against mouse BAF3 cells expressing JAK2 V617F mutant after 48 hrs by luciferase reporter gene assay; type: functional; settings: BaF3, 48 h
HL-60 = test: Antiproliferative activity against human HL60 cells expressing FLT3 after 48 hrs by luciferase reporter gene assay; type: functional; settings: HL-60, 48 h
[8] = Half life in rat liver microsomes at 5 uM; type: ADME, Microsome
How it was run: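 Compound at 5 μM with human, mouse or dog microsomes at 0.87 mg/mL, or rat and monkey microsomes at 1 mg/mL, in 50 mM potassium phosphate pH 7.4 with NADPH regenerating system at 37 °C.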

[9] = Terminal half life in rhesus monkey at 20 mg/kg, po; type: ADME, organism-based, Macaca mulatta; parameters: dose 20 mg/kg, route oral; settings: in vivo, read-out: beta t1/2 (converted); how it was run: as §1
Mus musculus = test: Antiarthritic activity in B10/R3 mouse immunized with bovine type2 collagen in Freund's complete adjuvant assessed as inhibition of increase in clinical arthritic scores at 105 mg/kg, po administered bid for 10 days measured for 10 days; type: functional; settings: B10/R3, 240 h
[10] = target: T1, Tyrosine-protein kinase JAK3 (Homo sapiens, UniProt P52333); test: Inhibition of recombinant JAK3 using poly(Glu,Ala,Tyr) as substrate after 2 hrs by luminometric assay
T1 sequence (P52333 whole entry): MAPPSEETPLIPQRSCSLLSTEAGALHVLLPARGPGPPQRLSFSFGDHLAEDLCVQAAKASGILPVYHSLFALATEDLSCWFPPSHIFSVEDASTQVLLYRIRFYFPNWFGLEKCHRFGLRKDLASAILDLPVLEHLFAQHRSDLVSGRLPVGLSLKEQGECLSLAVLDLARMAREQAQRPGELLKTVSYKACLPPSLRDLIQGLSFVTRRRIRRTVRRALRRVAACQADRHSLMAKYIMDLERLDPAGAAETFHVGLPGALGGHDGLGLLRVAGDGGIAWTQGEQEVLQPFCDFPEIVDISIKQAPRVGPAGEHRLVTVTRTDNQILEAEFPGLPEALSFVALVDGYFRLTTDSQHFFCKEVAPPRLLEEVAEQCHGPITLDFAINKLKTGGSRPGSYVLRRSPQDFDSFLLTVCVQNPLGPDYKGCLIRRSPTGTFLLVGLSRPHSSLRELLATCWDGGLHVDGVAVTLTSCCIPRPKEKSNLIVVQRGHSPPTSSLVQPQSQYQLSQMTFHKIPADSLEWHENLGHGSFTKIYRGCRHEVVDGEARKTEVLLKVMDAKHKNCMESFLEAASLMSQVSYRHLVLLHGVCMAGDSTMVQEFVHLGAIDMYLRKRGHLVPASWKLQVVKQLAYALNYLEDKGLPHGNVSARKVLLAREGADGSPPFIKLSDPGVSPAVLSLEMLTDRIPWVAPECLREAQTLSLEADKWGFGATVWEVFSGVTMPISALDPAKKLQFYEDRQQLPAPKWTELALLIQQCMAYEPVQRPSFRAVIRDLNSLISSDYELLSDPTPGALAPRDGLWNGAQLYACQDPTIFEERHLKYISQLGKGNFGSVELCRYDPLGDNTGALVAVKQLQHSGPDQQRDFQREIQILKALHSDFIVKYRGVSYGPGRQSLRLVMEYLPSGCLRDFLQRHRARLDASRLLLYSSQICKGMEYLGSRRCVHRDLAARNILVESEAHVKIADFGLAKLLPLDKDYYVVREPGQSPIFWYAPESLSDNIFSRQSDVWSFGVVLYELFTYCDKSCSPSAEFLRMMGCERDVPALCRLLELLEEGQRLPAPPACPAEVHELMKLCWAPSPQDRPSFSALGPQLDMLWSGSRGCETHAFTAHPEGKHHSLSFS

[11] = Plasma protein binding in rat at 1000 ng/mL by equilibrium dialysis; type: ADME, cell-free; settings: read-out: PPB (converted); how it was run: as §3
Cytochrome P450 3A4 = Cytochrome P450 3A4 (Homo sapiens, UniProt P08684); test: Inhibition of CYP3A4 in human liver microsomes using testosterone as substrate by fluorescence detection assay; type: ADME, Microsome
Chain of Cytochrome P450 3A4 (P08684 whole entry): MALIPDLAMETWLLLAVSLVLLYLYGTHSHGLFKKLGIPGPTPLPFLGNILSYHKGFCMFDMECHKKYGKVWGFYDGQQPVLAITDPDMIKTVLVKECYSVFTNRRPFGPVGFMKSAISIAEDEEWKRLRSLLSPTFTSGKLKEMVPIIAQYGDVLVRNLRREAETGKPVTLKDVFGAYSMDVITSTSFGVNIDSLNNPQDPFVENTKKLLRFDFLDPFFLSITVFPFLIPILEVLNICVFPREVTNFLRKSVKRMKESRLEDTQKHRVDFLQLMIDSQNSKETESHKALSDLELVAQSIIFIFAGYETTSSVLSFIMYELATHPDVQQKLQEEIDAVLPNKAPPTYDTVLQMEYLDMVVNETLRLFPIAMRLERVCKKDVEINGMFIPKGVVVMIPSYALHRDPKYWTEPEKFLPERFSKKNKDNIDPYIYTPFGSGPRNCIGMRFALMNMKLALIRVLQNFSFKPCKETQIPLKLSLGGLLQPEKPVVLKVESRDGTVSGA
How it was run: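 Human liver microsomes at 0.25 mg/mL for CYP3A4, incubated with test compound at 0.001, 0.01, 0.1, 1.0, 5, 10 and 25 μM. IC50 is the concentration giving 50% inhibition, calculated from the decrease in metabolite formation relative to vehicle control.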

[12] = Terminal half life in BALB/c nude mouse at 50 mg/kg, po; type: ADME, organism-based; parameters: dose 50 mg/kg, route oral; settings: in vivo, read-out: beta t1/2 (converted); how it was run: as §1

In the case of `C1=C2COC/C=C/COCc3cc(ccc3OCCN3CCCC3)Nc3nccc(n3)C(=C1)O2` (mixture of isomers) [CT-1578], the Tmax [1] is reported as 30 min, the AUC(0-inf) [2] is reported as 1500 ng·h/mL and the IC50 [3] is reported as 2700 nM. For the same molecule, the IC50 [4] was 69 nM, the half-life [5] was 27 min and the Cmax [6] was 231 ng/mL. It also gave a fraction unbound at 1000 ng/mL [7] of 0.127, a GI50 (BaF3) of 250 nM and a GI50 (HL-60) of 850 nM. The half-life at 5 µM [8] was greater than 60 min, the half-life [9] was 66 min and the inhibition in vivo at 105 mg/kg (Mus musculus) was 23%. For the same molecule, the IC50 [10] was 4300 nM, the fraction unbound at 1000 ng/mL [11] was 0.127 and the IC50 (Cytochrome P450 3A4) was greater than 10000 nM. The half-life [12] was 48 min.
